Assay results as given in ChEMBL document CHEMBL1955770, “Inhibition of S/G2 phase CDK4 reduces mitotic fidelity” (J Biol Chem, 2006).
Activity calls are given as the source filed them. No cut-off for these calls is given here.

Assays:
[1] = system: HeLa; assay: Cell cycle arrest at G2 phase in human HeLa cells at 2 uM treated at early S phase measured after 6-14 hr post thymidine-synchrony release by immunoblot method relative to untreated control
[2] = system: HeLa; assay: Decrease in survivin protein expression in human HeLa cells at 2 uM measured 14 hr post thymidine-synchrony release by immunoblot analysis; format: functional, cell-based
Procedure, shortened: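 Synchronized HeLa cells given 2 μM CDK4 inhibitor in early S phase and harvested at set times post-release. Lysed in supplemented NETN buffer on ice for 20 min. Lysates run on SDS-PAGE and immunoblotted for survivin, borealin and other chromosomal passenger proteins, with ECL detection. Cyclin D3 served as loading control.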

[3] = system: RKO; assay: Toxicity in human RKO cells at IC50 after 3 days by MTT assay; format: cell-based; conditions: 72 h
[4] = system: HeLa; assay: Cell cycle arrest in human HeLa cells assessed as delay in progression into mitosis at 2 uM measured after 8 to 20 hr post hydroxyurea-synchrony release by time-lapse microscopy; format: functional, cell-based
[5] = Cell cycle arrest in Rb-competent human SK-MEL-13 cells assessed as accumulation at G1 phase at 2 uM after 24 hrs by FACS analysis; format: functional
Procedure, shortened: (§1)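 Ethanol-fixed cells stained with propidium iodide/RNase A, DNA content read by FACS, phase and sub-diploid fractions calculated with ModFit.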

[6] = system: A2058; assay: Cell cycle arrest in human A2058 cells assessed as accumulation at G1 phase at 2 uM treated 1 hr and measured 8 hr post double hydroxyurea-synchrony release using propidium iodide staining by FACS analysis; format: functional
[7] = system: HCT-116; assay: Cell cycle arrest in Rb-competent human HCT116 cells assessed as […] at IC90 after 24 hrs using BrdUrd staining by FACS analysis (Rvb =38 %); format: functional
[8] = system: HeLa; assay: Cell cycle arrest in human HeLa cells assessed as accumulation at G1 phase at 2 uM treated 6 hr and measured 10 hr post double thymidine-synchrony release using propidium iodide staining by FACS analysis (reference value: 68 %); format: functional
[9] = system: HeLa; assay: Cell cycle arrest in human HeLa cells assessed as accumulation at S phase at 2 uM treated 4 hr and measured 10 hr post double thymidine-synchrony release using propidium iodide staining by FACS analysis (reference value: 1 %); format: functional
Procedure, shortened: (§2)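 Cells harvested at set times post-release, fixed in 70% ethanol, stained with 5 μg/ml propidium iodide plus 0.5 mg/ml RNase A, and analysed by flow cytometry. Cell-cycle phase fractions calculated by ModFit.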

[10] = Cell cycle arrest in Rb-competent human SK-MEL-13 cells assessed as accumulation at G2/M phase at 2 uM after 24 hrs by FACS analysis; format: functional
Procedure, shortened: as §1

[11] = system: HeLa; assay: Cell cycle arrest in human HeLa cells assessed as accumulation at G2/M phase at 2 uM treated 6 hr and measured 12 hr post double thymidine-synchrony release using propidium iodide staining by FACS analysis (reference value: 17 %); format: functional
Procedure, shortened: as §2

[12] = system: HeLa; assay: Cell cycle arrest in human HeLa cells assessed as accumulation at G1 phase at 2 uM treated 4 hr and measured 8 hr post double thymidine-synchrony release using propidium iodide staining by FACS analysis (reference value: 6 %); format: functional
[13] = system: NCI-H460; assay: Antiproliferative activity against human H460a cells assessed as inhibition of S phase after 48 hrs by MTT assay; format: functional, cell-based; conditions: NCI-H460, 48 h
Procedure, shortened: (§3)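 Cells grown in DMEM with 3 mM HEPES and 10% Serum Supreme at 37 °C, 5% CO2. Proliferation read by MTT assay 48 h after drug addition; IC50 given as mean of two separate determinations, each in duplicate.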

[14] = system: COLO 205; assay: Toxicity in human COLO205 cells at IC50 after 3 days by MTT assay; format: cell-based; conditions: colo 205, 72 h
[15] = target: Cyclin-dependent kinase 4 (Homo sapiens) (UniProt P11802); assay: Inhibition of CDK4-mediated Rb phosphorylation at ser 795 in human HCT116 cells at 3 times IC90 after 24 hrs by immunoblot analysis; format: cell-based; conditions: HCT-116
Procedure, shortened: (§4)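 Asynchronous HCT-116 cells (DMEM, 3 mM HEPES, 10% serum, 37 °C, 5% CO₂) were given increasing inhibitor doses for 4 or 24 h. Lysis in NETN with phosphatase and protease inhibitors, then SDS-PAGE, nitrocellulose transfer and immunoblot for phospho-Rb (Ser-795) with HRP secondary and chemiluminescence.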

[16] = system: HeLa; assay: Cell cycle arrest in human HeLa cells transfected with cyclin D3 siRNA assessed as delay in progression into mitosis at 2 uM measured after 8 to 20 hr post hydroxyurea-synchrony release by time-lapse microscopy; format: functional, cell-based
Procedure, shortened: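 HeLa cells transfected with 20 nM cyclin D3 siRNA number 1 or scrambled siRNA, then synchronized by overnight 2 mM hydroxyurea block and released. Treated with CDK4 inhibitor, siRNA, or both; entry into mitosis followed by time-lapse microscopy.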

[17] = target: Cyclin-dependent kinase 4 (Homo sapiens) (UniProt P11802); assay: Inhibition of CDK4-mediated Rb phosphorylation at ser 795 in human HCT116 cells at IC90 after 24 hrs by immunoblot analysis; format: cell-based; conditions: HCT-116
Procedure, shortened: as §4

[18] = system: HeLa; assay: Cell cycle arrest at G2 phase in human HeLa cells assessed as effect on CCNB1 accumulation at 2 uM treated at early S phase measured after 6-14 hr post thymidine-synchrony release by immunoblot method; format: functional, cell-based
Procedure, shortened: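 HeLa cells synchronized by double thymidine block and released, treated with 2 μM inhibitor in early S phase, or left untreated. Harvested at set times after release, lysed in NETN with phosphatase and protease inhibitors, run on SDS-PAGE and immunoblotted for cyclin B1 and phosphotyrosine 15 CDK1/2, with cyclin D3 as loading control. Detection by HRP secondary and ECL.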

[19] = system: HeLa; assay: Cell cycle arrest in human HeLa cells assessed as accumulation at G2/M phase at 2 uM treated 4 hr and measured 10 hr post double thymidine-synchrony release using propidium iodide staining by FACS analysis (reference value: 31 %); format: functional
Procedure, shortened: as §2

[20] = system: HCT-116; assay: Cell cycle arrest in Rb-competent human HCT116 cells assessed as […] at IC50 after 24 hrs using BrdUrd staining by FACS analysis (Rvb =38 %); format: functional
[21] = system: COLO 205; assay: Antiproliferative activity against human COLO205 cells assessed as inhibition of S phase after 48 hrs by MTT assay; format: functional, cell-based; conditions: COLO 205, 48 h
Procedure, shortened: as §3

[22] = system: HeLa; assay: Cell cycle arrest in synchronized human HeLa cells assessed as delay in mitotic entry at 2 uM by time-lapse microscopy (reference value: 8-9 hrs); format: functional
[23] = Cell cycle arrest in Rb-competent human SK-MEL-13 cells assessed as accumulation at S phase at 2 uM after 24 hrs by FACS analysis; format: functional
Procedure, shortened: as §1

[24] = system: COLO 205; assay: Toxicity in human COLO205 cells at 8 uM by MTT assay; format: cell-based; conditions: colo 205, 8 µM
[25] = system: HeLa; assay: Cell cycle arrest in Rb-deficient human HeLa cells assessed as accumulation at G2/M phase at 2 uM after 24 hrs by FACS analysis; format: functional
Procedure, shortened: as §1

[26] = system: HeLa; assay: Cell cycle arrest in human HeLa cells assessed as accumulation at G1 phase at 2 uM treated 4 hr and measured 10 hr post double thymidine-synchrony release using propidium iodide staining by FACS analysis (reference value: 68 %); format: functional
[27] = system: HeLa; assay: Cell cycle arrest in human HeLa cells assessed as accumulation at G1 phase at 2 uM treated 2 hr and measured 8 hr post double thymidine-synchrony release using propidium iodide staining by FACS analysis (reference value: 6 %); format: functional

Sequence of Cyclin-dependent kinase 4 (Homo sapiens) (P11802 whole entry): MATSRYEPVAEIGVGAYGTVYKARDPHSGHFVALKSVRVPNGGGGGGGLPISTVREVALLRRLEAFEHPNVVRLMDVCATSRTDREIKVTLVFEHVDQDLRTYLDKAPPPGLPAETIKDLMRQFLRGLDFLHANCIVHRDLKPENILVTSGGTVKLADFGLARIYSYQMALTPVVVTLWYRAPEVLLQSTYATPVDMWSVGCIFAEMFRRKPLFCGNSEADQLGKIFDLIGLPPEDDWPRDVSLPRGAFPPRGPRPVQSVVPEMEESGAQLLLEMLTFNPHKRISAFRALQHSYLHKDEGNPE

Row | SMILES | Activity [1] | Activity [2] | Activity [3] | Activity [4] | Activity [5] | Activity [6] | Activity [7] | Activity [8] | Activity [9] | Activity [10] | Activity [11] | Activity [12] | IC50 [13] | Activity [14] | inhibition [15] | Activity [16] | inhibition [17] | Activity [18] | Activity [19] | Activity [20] | further results
1 | COc1cccc(C(=O)c2sc(Nc3ccc(N4CCN(C(C)C)CC4)cc3)nc2N)c1 | Active | Active | Toxic | Active | 65% | 8% | 11% | 56% | 0% | 19% | 25% | 5% | 1140 nM | Toxic | Active | Active | Active | inactive | 88% | 20% | IC50 [21]: 560 nM; Time [22]: 11 h; Activity [23]: 7%; Activity [24]: Toxic; Activity [25]: 14%; Activity [26]: 12%; Activity [27]: 7%
2 | CN1CCN(c2ccc(Nc3nc(N)c(C(=O)c4ccc5c(c4)OCCO5)s3)cc2)CC1 | Active | Active | Toxic | Active | 65% | 8% | 11% | 56% | 0% | 19% | 25% | 5% | 8120 nM | Toxic | Active | Active | Active | inactive | 88% | 20% | IC50 [21]: 2040 nM; Time [22]: 11 h; Activity [23]: 7%; Activity [24]: Toxic; Activity [25]: 14%; Activity [26]: 12%; Activity [27]: 7%
